How the values were obtained:
[1] = test system: WA09/H9 ESC; assay: Cellular ATP level; type: cell-based, human; conditions: read-out: IC50 ATP
How it was run: (§1)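 Cellular ATP was measured with a CellTiter-Glo luminescence viability assay after exposure to a concentration range of test compound. IC50 is the average of three independent assays. Mean IC50s across differentiated or human pluripotent lines, and their ratio, are derived from the per-line values.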

[2] = test system: NTERA-2 ECCs; assay: Immunoblotting of total cell extracts; type: cell-based, human
How it was run: (§2)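 Cells were cultured with 2.5 μM test compound for up to 96 h, and attached plus unattached cells were pooled. Whole-cell RIPA lysates were run on 4–12% Bis-Tris gels, transferred to nitrocellulose and blocked in 5% milk/TBS. Primary antibodies went on overnight at 4°C, followed by infrared secondary antibodies and imager quantitation. Each blot carried untreated U2OS as a shared standard, with Ponceau-S histones for normalization and lighter exposures for quantitation. Adriamycin for 24 h (NTERA-2 1 μM, H108 2 μM) served as a DNA-break control.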

[3] = test system: VeroE6 normal kidney epithelial; assay: Live cells / PCD by FACS of nonpermeabilized cells stained with annexin-V and PI; type: cell-based, monkey; conditions: read-out: IC50 Live Cells (PCD)
How it was run: (§3)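 Cells were seeded so that vehicle wells stayed subconfluent, then treated with a range of test compound concentrations for 4 days. Without permeabilization, they were stained with annexin-V-FITC and propidium iodide and analysed by flow cytometry. Double-negative cells (Q3) were scored as live and Q1+Q2 as programmed death. Vehicle was set to 100% viable and 0% dead. Results are the mean of three independent assays with SEM; group averages and ratios are derived from the IC50s.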

[4] = test system: SCUi24 iPSC; assay: Cellular ATP level; type: cell-based, human; conditions: read-out: IC50 ATP
How it was run: as §1

[5] = test system: WA01/H1 ESC; assay: Cellular ATP level; type: cell-based, human; conditions: read-out: IC50 ATP
How it was run: as §1

[6] = test system: SCUi24 iPSC; assay: Live cells / PCD by FACS of nonpermeabilized cells stained with annexin-V and PI; type: cell-based, human; conditions: read-out: IC50 Live Cells
How it was run: as §3

[7] = test system: VeroE6 normal kidney epithelial; assay: Cellular ATP level; type: cell-based, monkey; conditions: read-out: IC50 ATP
How it was run: as §1

[8] = test system: H1-diff (spontaneously differentiated H1 ESCs); assay: Live cells / PCD by FACS of nonpermeabilized cells stained with annexin-V and PI; type: cell-based, human; conditions: read-out: IC50 Live Cells, 4 days
How it was run: as §3

[9] = test system: NTERA-2 teratocarcinoma xenografts; assay: Teratocarcinoma xenograft, daily intraperitoneal injections; type: in vivo, mice
How it was run: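 Six-week-old female […] BALB/c nude mice were injected subcutaneously in the lower right flank with 200 μL of 50% Matrigel holding 2 million NTERA-2 or 5 million GCT27D.C1 cells (eight mice per model). Once tumors were palpable, mice received 40 mg/kg test compound i.p. daily (DMSO solution diluted in sunflower oil to 200 μL) or vehicle. Tumor volume was calculated as length × width² × 0.5 from calipers, TGI was calculated, and body weight was tracked. Tumors were harvested 15 days later.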

[10] = test system: HBEC normal lung epithelial; assay: Cells with <2N DNA by FACS of permeabilized cells stained with PI; type: cell-based, human; conditions: read-out: IC50 DNA (50% of cells with <2N DNA)
How it was run: (§4)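 Cells were exposed to a range of test compound concentrations alongside vehicle (DMSO) controls. They were then permeabilized, stained with propidium iodide, and DNA content was read by flow cytometry. IC50 is the concentration at which 50% of cells hold <2N DNA, from 3 independent repetitions with SEM. Line averages and differentiated/pluripotent ratios are derived from these IC50s. NTERA-2 was also run as a time course at 5 μM, normalized to vehicle at each time point.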

[11] = Maximum solubility in DMSO; type: physicochemical
[12] = test system: differentiated cells; assay: PCD / live cell loss; type: cell-based; conditions: read-out: IC50 initiation of PCD, on average; average over differentiated cells
How it was run: as §3

[13] = test system: TERA-2 ECC; assay: Cellular ATP level; type: cell-based, human; conditions: read-out: IC50 ATP
How it was run: as §1

[14] = test system: SCUi24-diff (spontaneously differentiated SCUi24 iPSCs); assay: Cells with <2N DNA by FACS of permeabilized cells stained with PI; type: cell-based, human; conditions: read-out: IC50 DNA (50% of cells with <2N DNA)
How it was run: as §4

[15] = test system: WA09/H9 ESC; assay: Live cells / PCD by FACS of nonpermeabilized cells stained with annexin-V and PI; type: cell-based, human; conditions: read-out: IC50 Live Cells
How it was run: as §3

[16] = test system: GCT27D.C1 ECC; assay: as above; type: cell-based, human; conditions: read-out: IC50 Live Cells, 4 days
How it was run: as §3

[17] = test system: differentiated cells; assay: ATP loss, summary over differentiated cell lines; type: cell-based; conditions: read-out: IC50 ATP loss, on average
How it was run: as §1

[18] = test system: H108 fibroblasts; assay: Immunoblotting of total cell extracts; type: cell-based, human
How it was run: as §2

[19] = test system: H108 normal skin fibroblast; assay: Cellular ATP level; type: cell-based, human; conditions: read-out: IC50 ATP
How it was run: as §1

[20] = test system: WA01/H1 ESC; assay: Cells with <2N DNA by FACS of permeabilized cells stained with PI; type: cell-based, human; conditions: read-out: IC50 DNA (50% of cells with <2N DNA)
How it was run: as §4

[21] = test system: human pluripotent cells; assay: DNA loss; type: cell-based
How it was run: as §4

[22] = NTERA-2, 2.5 μM WX8, normalized to histones
[23] = H108, 2.5 μM WX8, normalized to histones
[24] = H108 fibroblasts, 2.5 μM WX8 or 2 μM Adriamycin 24 h

C(=N\Nc1nc(Nc2ccccc2)nc(N2CCOCC2)n1)/c1c[nH]c2ccccc12 [WX8]
IC50 [1]: 260 nM
CASP3 cleavage ([2]; NTERA-2, 2.5 μM WX8): < 2%
PARP cleavage ([2]; NTERA-2, 2.5 μM WX8): 41%
Accumulation of p62 protein [2, 22]: 9 fold
Accumulation of total LC3 protein [2, 22]: 4 fold
CASP12 cleavage ([2]; NTERA-2, WX8): < 2%
Cleaved CASP7 ([2]; NTERA-2, WX8): not detected
IC50 [3]: 60000 nM
IC50 [4]: 400 nM
IC50 [5]: 1600 nM
IC50 [6]: 2500 nM
IC50 [7]: 14000 nM
IC50 [8]: > 10000 nM
Tumor growth inhibition (TGI) ([9]; NTERA-2 tumors, 40 mg WX8/kg daily i.p.): 71%
Mouse body weights ([9]; NTERA-2 xenograft mice, 40 mg WX8/kg daily i.p.): maintained
Effect on teratocarcinoma xenografts ([9]; NTERA-2 xenografts, intraperitoneal injections of WX8): Eliminated stem cells and inhibited tumor growth
IC50 [10]: 20000 nM
Maximum solubility [11]: about 30 mg WX8/350μL DMSO
IC50 [12]: 81300 nM
IC50 [13]: 3000 nM
IC50 [14]: > 10000 nM
IC50 [15]: 2500 nM
IC50 [16]: 280 nM
IC50 [17]: 15800 nM
Accumulation of p62 protein [18, 23]: 13 fold
Accumulation of total LC3 protein [18, 23]: 10 fold
CASP3 cleavage [18, 24]: Neither WX8 nor Adriamycin induced cleavage
PARP cleavage [18, 24]: Neither WX8 nor Adriamycin induced cleavage
IC50 [19]: 15000 nM
IC50 [20]: 2000 nM
Difference in DNA loss, differentiated vs pluripotent cells ([21]; ratio of average IC50): 24 fold
IC50 ([21]; read-out: IC50 DNA loss, on average, average over human pluripotent cells): 2800 nM
